Measured values as given in ChEMBL document CHEMBL3352032, “Antiplasmodial activity of new 4-aminoquinoline derivatives against chloroquine resistant strain” (Bioorg Med Chem, 2014).

Experiments:
Plasmodium falciparum [1] = assay: Antiplasmodial activity against chloroquine-sensitive Plasmodium falciparum 3D7 after 72 hrs by SYBR Green-1 staining-based fluorescence assay; format: functional, organism-based; conditions: 3D7, 72 h
How it was run: (§1)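 Compounds were dissolved in DMSO as 10 mM stocks and two-fold serially diluted. Dilutions were incubated with a 1.0% parasitized cell suspension at 0.8% parasitemia, using an asynchronous culture with more than 80% ring stages. Incubation was 72 h at 37 °C in 5% CO2/air. Lysis buffer with 2x SYBR Green-1 was then added for 1 h at 37 °C, and fluorescence (RFU) was read at 485±20 nm.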

[2] = Selectivity index, ratio of CC50 for African green monkey Vero cells to IC50 for Plasmodium falciparum; format: functional
How it was run: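 Vero cells exposed to compound dilutions for 72 h; cytotoxicity read by MTT, CC50 by nonlinear regression of dose-response curves. Antiplasmodial IC50 from P. falciparum asynchronous culture (>80% rings, 0.8% parasitemia, 1% hematocrit suspension), twofold serial dilutions, 72 h at 37 °C, 5% CO2, SYBR Green I fluorescence. SI = CC50/IC50.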

[3] = Inhibition of beta-hematin formation assessed as inhibition of hemozoin formation by UV spectrophotometry; format: physicochemical
How it was run: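 β-Hematin polymerization induced by 1-oleoyl-rac-glycerol, read at 405 nm by UV spectrophotometry. Triplicate values expressed as percent inhibition relative to drug-free hemozoin formation. IC50 in millimolar equivalents of compound relative to hemin, from sigmoidal dose-response non-linear regression. Means ± SD from at least three experiments in duplicate.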

Plasmodium falciparum [4] = assay: Antiplasmodial activity against chloroquine-resistant Plasmodium falciparum K1 after 72 hrs by SYBR Green-1 staining-based fluorescence assay; format: functional, organism-based; conditions: K1, 72 h; how it was run: as §1
Plasmodium falciparum [5] = assay: Resistance index, ratio of IC50 for chloroquine-resistant Plasmodium falciparum K1 to IC50 for chloroquine-sensitive Plasmodium falciparum 3D7; format: functional
How it was run: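 The index is the IC50 against K1 divided by the IC50 against 3D7. Both IC50s come from the 72 h SYBR Green-1 fluorescence assay: two-fold serial dilutions from 10 mM DMSO stocks, 1.0% parasitized cells at 0.8% parasitemia (>80% rings), 37 °C, 5% CO2.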

[6] = Association constant, log K of the compound in aqueous DMSO at pH 7.5 assessed as complex formation by UV spectrophotometry; format: physicochemical; conditions: buffer
How it was run: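 Spectrophotometric titration of hematin with compound in 40% aqueous DMSO, 20 mM HEPES, pH 7.5, 25 °C; hematin monomeric under these conditions. Association constant fitted for 1:1 compound:hematin complex. Means ± SD from at least three experiments in duplicate.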

| Compound | IC50 (Plasmodium falciparum [1]) | Ratio CC50/IC50 [2] | IC50 [3] | inhibition (INH) [3] | IC50 (Plasmodium falciparum [4]) | Ratio IC50 (Plasmodium falciparum [5]) | log K [6] |
| --- | --- | --- | --- | --- | --- | --- | --- |
| CC(C)C[C@H](Nc1ccnc2cc(Cl)ccc12)C(=O)N1CCN(C)CC1 | 60.2 nM | 905 | 0.2283 mMequiv | Dose-dependent effect | 147 nM | 2.44 | 5.38 |
| CC(C)[C@H](CC(=O)N1CCN(C)CC1)Nc1ccnc2cc(Cl)ccc12 | 44.1 nM | 6045 | 0.2286 mMequiv | Dose-dependent effect | 324 nM | 7.33 | 5.33 |
| C[C@H](O)[C@H](Nc1ccnc2cc(Cl)ccc12)C(=O)N1CCN(C)CC1 | 142 nM | 1934 | 0.3837 mMequiv | Dose-dependent effect | > 1380 nM | >9.67 | 6.07 |
| CN1CCN(C(=O)CCNc2ccnc3cc(Cl)ccc23)CC1 | 35.9 nM | 6472 | 0.3293 mMequiv | Dose-dependent effect | 398 nM | 11.1 | 6.43 |
| CN1CCN(C(=O)CCCNc2ccnc3cc(Cl)ccc23)CC1 | 65.1 nM | 4432 | 0.2023 mMequiv | Dose-dependent effect | 781 nM | 11.99 | 6.52 |
| CCN(CC)CCCC(C)Nc1ccnc2cc(Cl)ccc12 (centres undefined) [CHLOROQUINE] | – | – | 0.17 mMequiv | – | – | – | 5.52 |
| CN1CCN(C(=O)[C@H](Cc2ccccc2)Nc2ccnc3cc(Cl)ccc23)CC1 | 109 nM | 429 | 0.6619 mMequiv | Dose-dependent effect | 116 nM | 1.06 | 5.11 |
| C[C@H](Nc1ccnc2cc(Cl)ccc12)C(=O)NCCN1CCCCC1 | 64.1 nM | 3025 | 0.2166 mMequiv | Dose-dependent effect | > 500 nM | >7.8 | 5.73 |
| CC(C)(C)OC(=O)N[C@@H](Cc1ccccc1)C(=O)C=[N+]=[N-] | – | – | – | – | 55.3 nM | – | – |
| C[C@H](Nc1ccnc2cc(Cl)ccc12)C(=O)NCCCN(C)C | 142 nM | 2606 | 0.176 mMequiv | Dose-dependent effect | > 500 nM | >3.51 | 5.34 |
| CC(C)[C@H](Nc1ccnc2cc(Cl)ccc12)C(=O)N1CCN(C)CC1 | 271 nM | 1023 | 0.2349 mMequiv | Dose-dependent effect | 599 nM | 2.21 | 6.39 |
| CN1CCN(C(=O)C[C@H](Cc2ccccc2)Nc2ccnc3cc(Cl)ccc23)CC1 | 19.2 nM | 5846 | 0.1739 mMequiv | Dose-dependent effect | 55.3 nM | 2.87 | 5.8 |
| CN1CCN(C(=O)CNc2ccnc3cc(Cl)ccc23)CC1 | 149 nM | 1566 | 0.1915 mMequiv | Dose-dependent effect | 177 nM | 1.18 | 7.34 |
| CSCC[C@H](Nc1ccnc2cc(Cl)ccc12)C(=O)N1CCN(C)CC1 | 58.4 nM | 3821 | 0.3595 mMequiv | Dose-dependent effect | 129 nM | 2.2 | 5.04 |
| CCN(CC)CCNC(=O)[C@H](C)Nc1ccnc2cc(Cl)ccc12 | 35.4 nM | 5834 | 0.1531 mMequiv | Dose-dependent effect | > 500 nM | >14.13 | 6.03 |
| C[C@H](Nc1ccnc2cc(Cl)ccc12)C(=O)N1CCN(C)CC1 | 73.8 nM | 2900 | 0.1677 mMequiv | Dose-dependent effect | 207 nM | 2.79 | 5.36 |
| CCN(CC)CCCNC(=O)[C@H](C)Nc1ccnc2cc(Cl)ccc12 | 82.6 nM | 2585 | 0.2145 mMequiv | Dose-dependent effect | > 500 nM | >6.05 | 5.27 |
| CN1CCN(C(=O)[C@H](Cc2c[nH]c3ccccc23)Nc2ccnc3cc(Cl)ccc23)CC1 | 223 nM | 392 | 0.3302 mMequiv | Dose-dependent effect | 262 nM | 1.17 | 6.36 |
| C[C@H](Nc1ccnc2cc(Cl)ccc12)C(=O)N1CCN(c2ccccc2)CC1 | > 500 nM | – | 0.2082 mMequiv | Dose-dependent effect | > 500 nM | – | 5.94 |
| CC[C@H](C)[C@H](Nc1ccnc2cc(Cl)ccc12)C(=O)N1CCN(C)CC1 | 83.8 nM | 2188 | 0.2295 mMequiv | Dose-dependent effect | 365 nM | 4.34 | 5.72 |
| CC[C@H](C)[C@@H](CC(=O)N1CCN(C)CC1)Nc1ccnc2cc(Cl)ccc12 | 33 nM | 7613 | 0.2197 mMequiv | Dose-dependent effect | 168 nM | 5.08 | 6.26 |
| CC[C@H](C)[C@H](NC(=O)OC(C)(C)C)C(=O)C=[N+]=[N-] | – | – | – | – | 168 nM | – | – |
| CN1CCN(C(=O)[C@H](CO)Nc2ccnc3cc(Cl)ccc23)CC1 | 116 nM | 1976 | 0.3604 mMequiv | Dose-dependent effect | 925 nM | 7.96 | 5.68 |
| CN1CCN(C(=O)CC[C@H](Cc2ccccc2)Nc2ccnc3cc(Cl)ccc23)CC1 | 11.5 nM | 11350 | 0.1961 mMequiv | Dose-dependent effect | 71.2 nM | 6.18 | 5.32 |
